Measurements from ChEMBL document CHEMBL4402598, “Design and Synthesis of Bitopic 2-Phenylcyclopropylmethylamine (PCPMA) Derivatives as Selective Dopamine D3 Receptor Ligands” (J Med Chem, 2020).

Key:
[1] = molecular target: D(1A) dopamine receptor (Homo sapiens, UniProt P21728); assay: Displacement of [3H]-SCH23390 from recombinant human D1 receptor transiently expressed in HEKT cell membranes measured after 90 mins by microbeta scintillation counting method
[2] = molecular target: D(2) dopamine receptor (Homo sapiens, UniProt P14416); assay: Displacement of [3H]-N-methylspiperone from recombinant human D2 receptor stably expressed in fibroblast cell membranes measured after 90 mins by microbeta scintillation counting method
D(2) dopamine receptor, sequence (P14416 whole entry): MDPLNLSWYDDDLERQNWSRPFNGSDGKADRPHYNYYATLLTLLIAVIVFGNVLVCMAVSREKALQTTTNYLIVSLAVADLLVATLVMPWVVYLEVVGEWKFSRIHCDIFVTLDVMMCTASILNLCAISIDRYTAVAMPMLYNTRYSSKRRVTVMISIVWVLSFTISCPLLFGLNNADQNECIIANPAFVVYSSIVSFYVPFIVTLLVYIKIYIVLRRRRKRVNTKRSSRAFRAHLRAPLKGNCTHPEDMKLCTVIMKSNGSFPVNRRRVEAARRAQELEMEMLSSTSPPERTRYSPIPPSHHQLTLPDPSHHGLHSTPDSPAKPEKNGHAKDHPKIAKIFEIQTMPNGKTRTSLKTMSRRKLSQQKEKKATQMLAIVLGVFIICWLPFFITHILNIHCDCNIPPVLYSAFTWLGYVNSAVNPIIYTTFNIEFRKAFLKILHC

[3] = molecular target: T1, D(4) dopamine receptor (Homo sapiens, UniProt P21917); assay: Displacement of [3H]-N-methylspiperone from recombinant human D4 receptor stably expressed in HEK cell membranes measured after 90 mins by microbeta scintillation counting method
T1 sequence (P21917 whole entry): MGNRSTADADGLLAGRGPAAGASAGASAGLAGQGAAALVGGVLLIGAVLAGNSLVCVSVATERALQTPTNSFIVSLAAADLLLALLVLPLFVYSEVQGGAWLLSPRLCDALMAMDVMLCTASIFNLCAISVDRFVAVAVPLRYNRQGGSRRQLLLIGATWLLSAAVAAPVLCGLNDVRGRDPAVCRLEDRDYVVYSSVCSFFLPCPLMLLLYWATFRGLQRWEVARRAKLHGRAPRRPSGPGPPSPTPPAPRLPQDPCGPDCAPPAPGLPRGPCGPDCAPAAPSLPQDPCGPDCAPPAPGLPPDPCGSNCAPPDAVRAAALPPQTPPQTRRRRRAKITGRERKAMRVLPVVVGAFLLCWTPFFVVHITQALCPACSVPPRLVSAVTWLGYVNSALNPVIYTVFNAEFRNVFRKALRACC

[4] = molecular target: D(1B) dopamine receptor (Homo sapiens, UniProt P21918); assay: Displacement of [3H]-SCH23390 from recombinant human D5 receptor transiently expressed in HEKT cell membranes measured after 90 mins by microbeta scintillation counting method
D(1B) dopamine receptor, sequence (P21918 whole entry): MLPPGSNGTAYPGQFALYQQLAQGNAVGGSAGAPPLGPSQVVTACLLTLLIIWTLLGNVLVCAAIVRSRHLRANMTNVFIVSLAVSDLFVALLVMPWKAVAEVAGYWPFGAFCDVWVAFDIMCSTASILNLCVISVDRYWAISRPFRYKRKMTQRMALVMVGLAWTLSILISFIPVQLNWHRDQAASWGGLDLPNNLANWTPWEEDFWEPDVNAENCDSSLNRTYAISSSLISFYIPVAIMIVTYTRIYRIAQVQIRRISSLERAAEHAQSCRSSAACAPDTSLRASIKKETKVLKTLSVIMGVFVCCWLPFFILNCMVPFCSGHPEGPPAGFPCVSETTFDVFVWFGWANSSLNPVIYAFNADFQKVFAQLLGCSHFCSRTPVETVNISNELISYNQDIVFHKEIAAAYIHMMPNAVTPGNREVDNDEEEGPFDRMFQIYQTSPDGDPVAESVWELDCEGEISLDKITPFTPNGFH

[5] = molecular target: T2, 5-hydroxytryptamine receptor 2C (Homo sapiens, UniProt P28335); assay: Displacement of [3H]-Mesulergine from recombinant human 5HT2C receptor expressed in HEKT cell membranes measured after 90 mins by microbeta scintillation counting method
T2 sequence (P28335 whole entry): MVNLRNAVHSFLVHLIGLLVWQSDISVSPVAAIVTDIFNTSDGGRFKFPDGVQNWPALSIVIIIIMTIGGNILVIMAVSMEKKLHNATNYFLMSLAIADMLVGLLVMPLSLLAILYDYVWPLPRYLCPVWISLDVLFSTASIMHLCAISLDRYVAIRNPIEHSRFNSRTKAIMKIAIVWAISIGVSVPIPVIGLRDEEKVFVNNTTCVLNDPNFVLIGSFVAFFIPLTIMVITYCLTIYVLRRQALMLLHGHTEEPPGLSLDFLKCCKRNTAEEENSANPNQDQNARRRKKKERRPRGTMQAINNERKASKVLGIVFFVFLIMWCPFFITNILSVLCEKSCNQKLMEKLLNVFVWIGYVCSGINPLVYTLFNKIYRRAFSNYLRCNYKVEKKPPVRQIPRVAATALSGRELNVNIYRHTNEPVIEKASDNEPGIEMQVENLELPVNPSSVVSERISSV

[6] = molecular target: T2, 5-hydroxytryptamine receptor 2C; assay: Antagonist activity at human 5HT2C receptor stably expressed in HEK293 cells co-expressing Gq assessed as inhibition of 5-HT-induced calcium mobilization preincubated for 15 mins followed by 5-HT addition and measured at 1 sec interval for 60 secs by Fluo-4 calcium dye based FLIPR assay; type: functional, cell-based
Procedure, shortened: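 5-HT2C stably transfected HEK293 cells, loaded with Fluo-4 Direct (HBSS, 20 mM HEPES pH 7.4, 2.5 mM probenecid; 50 min 37 °C, 10 min room temperature). Test compound added, then 5-HT (final 1 nM) 15 min later.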

[7] = molecular target: 5-hydroxytryptamine receptor 2A (Homo sapiens, UniProt P28223); assay: Agonist activity at 5HT2A receptor (unknown origin) expressed in HEK293 cells co-expressing Gq assessed as induction of calcium mobilization measured at 1 sec interval for 60 secs by Fluo-4 calcium dye based FLIPR assay; type: cell-based; conditions: hek293, 1 min
5-hydroxytryptamine receptor 2A, sequence (P28223 whole entry): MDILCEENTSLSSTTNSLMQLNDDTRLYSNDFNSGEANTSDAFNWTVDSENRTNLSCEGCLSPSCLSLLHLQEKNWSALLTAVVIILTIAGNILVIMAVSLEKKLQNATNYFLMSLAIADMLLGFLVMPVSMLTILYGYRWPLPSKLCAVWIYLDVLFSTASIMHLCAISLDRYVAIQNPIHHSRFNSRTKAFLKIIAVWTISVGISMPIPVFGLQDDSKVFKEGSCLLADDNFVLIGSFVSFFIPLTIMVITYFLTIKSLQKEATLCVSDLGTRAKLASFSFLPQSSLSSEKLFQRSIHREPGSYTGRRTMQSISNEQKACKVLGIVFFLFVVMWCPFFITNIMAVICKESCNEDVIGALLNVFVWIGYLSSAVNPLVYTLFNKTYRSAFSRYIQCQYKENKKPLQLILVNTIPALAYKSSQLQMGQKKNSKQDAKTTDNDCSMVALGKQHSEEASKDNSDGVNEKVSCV

[8] = molecular target: 5-hydroxytryptamine receptor 2B (Homo sapiens, UniProt P41595); assay: Agonist activity at 5HT2B receptor (unknown origin) expressed in HEK293 cells co-expressing Gq assessed as induction of calcium mobilization measured at 1 sec interval for 60 secs by Fluo-4 calcium dye based FLIPR assay; type: cell-based; conditions: hek293, 1 min
5-hydroxytryptamine receptor 2B, sequence (P41595 whole entry): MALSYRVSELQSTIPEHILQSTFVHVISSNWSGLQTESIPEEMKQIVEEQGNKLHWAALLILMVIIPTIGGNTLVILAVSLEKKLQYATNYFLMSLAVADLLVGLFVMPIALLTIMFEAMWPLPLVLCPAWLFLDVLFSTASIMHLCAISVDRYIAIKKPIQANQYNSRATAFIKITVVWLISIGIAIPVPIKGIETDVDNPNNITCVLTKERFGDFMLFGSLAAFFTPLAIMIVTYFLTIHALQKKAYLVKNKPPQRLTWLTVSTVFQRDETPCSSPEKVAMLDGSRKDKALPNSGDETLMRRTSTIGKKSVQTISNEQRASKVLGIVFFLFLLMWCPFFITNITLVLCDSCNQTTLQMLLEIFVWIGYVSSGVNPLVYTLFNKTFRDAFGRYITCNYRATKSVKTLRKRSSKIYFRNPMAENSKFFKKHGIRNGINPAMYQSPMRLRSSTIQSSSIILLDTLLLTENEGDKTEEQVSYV

[9] = Cmax in ICR mouse at 10 mg/kg, po by LC-MS/MS analysis; type: ADME, organism-based; parameters: dose 10 mg/kg, route oral; conditions: in vivo
Procedure, shortened: (§1)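 Male ICR mice (6-8 weeks, ~25 g) dosed with compound dissolved in saline, 5 mg/kg iv or 10 mg/kg po, nine animals per group. Samples stored at -80 °C; drug quantified by LC-MS/MS.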

[10] = Half life in ICR mouse at 5 mg/kg, iv by LC-MS/MS analysis; type: ADME, organism-based; conditions: in vivo; procedure, shortened: as §1
[11] = AUC (0 to t) in ICR mouse at 5 mg/kg, iv by LC-MS/MS analysis; type: ADME, organism-based; conditions: in vivo; procedure, shortened: as §1
[12] = Clearance in ICR mouse at 5 mg/kg, iv by LC-MS/MS analysis; type: ADME, organism-based; conditions: in vivo; procedure, shortened: as §1
[13] = MRT in ICR mouse at 5 mg/kg, iv by LC-MS/MS analysis; type: ADME, organism-based; conditions: in vivo; procedure, shortened: as §1
[14] = Volume of distribution at steady state in ICR mouse at 5 mg/kg, iv by LC-MS/MS analysis; type: ADME, organism-based; conditions: in vivo, read-out: Vdss; procedure, shortened: as §1
[15] = Drug level in ICR mouse brain at 5 mg/kg, iv measured after 0.5 hrs by LC-MS/MS analysis; type: ADME, organism-based
Procedure, shortened: (§2)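 Male ICR mice (6-8 weeks, ~25 g) received compound in saline, 5 mg/kg iv or 10 mg/kg po. Brains collected at 0.5 and 2.0 h, saline-washed, weighed, homogenized in cold 50% methanol (1 g:3 mL). Plasma prepared from orbital blood. Samples held at -80 °C; LC-MS/MS quantitation. Brain/plasma ratio calculated from the two concentrations.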

[16] = Drug level in ICR mouse plasma at 5 mg/kg, iv measured after 0.5 hrs by LC-MS/MS analysis; type: ADME, organism-based; procedure, shortened: as §2
[17] = Ratio of drug level in ICR mouse brain to plasma at 5 mg/kg, iv measured after 0.5 hrs by LC-MS/MS analysis; type: ADME, organism-based; conditions: read-out: BPR; procedure, shortened: as §2
[18] = Drug level in ICR mouse brain at 5 mg/kg, iv measured after 2 hrs by LC-MS/MS analysis; type: ADME, organism-based; procedure, shortened: as §2
[19] = Drug level in ICR mouse plasma at 5 mg/kg, iv measured after 2 hrs by LC-MS/MS analysis; type: ADME, organism-based; procedure, shortened: as §2
[20] = Ratio of drug level in ICR mouse brain to plasma at 5 mg/kg, iv measured after 2 hrs by LC-MS/MS analysis; type: ADME, organism-based; conditions: read-out: BPR; procedure, shortened: as §2
[21] = Tmax in ICR mouse at 10 mg/kg, po by LC-MS/MS analysis; type: ADME, organism-based; conditions: in vivo; procedure, shortened: as §1
[22] = Half life in ICR mouse at 10 mg/kg, po by LC-MS/MS analysis; type: ADME, organism-based; conditions: in vivo; procedure, shortened: as §1
[23] = AUC (0 to t) in ICR mouse at 10 mg/kg, po by LC-MS/MS analysis; type: ADME, organism-based; conditions: in vivo; procedure, shortened: as §1
[24] = MRT in ICR mouse at 10 mg/kg, po by LC-MS/MS analysis; type: ADME, organism-based; conditions: in vivo; procedure, shortened: as §1
[25] = Oral bioavailability in ICR mouse at 10 mg/kg by LC-MS/MS analysis; type: ADME, organism-based; conditions: in vivo; procedure, shortened: as §1
[26] = Drug level in ICR mouse brain at 10 mg/kg, po measured after 0.5 hrs by LC-MS/MS analysis; type: ADME, organism-based; procedure, shortened: as §2
[27] = Drug level in ICR mouse plasma at 10 mg/kg, po measured after 0.5 hrs by LC-MS/MS analysis; type: ADME, organism-based; procedure, shortened: as §2
[28] = Ratio of drug level in ICR mouse brain to plasma at 10 mg/kg, po measured after 0.5 hrs by LC-MS/MS analysis; type: ADME, organism-based; conditions: read-out: BPR; procedure, shortened: as §2
[29] = Drug level in ICR mouse brain at 10 mg/kg, po measured after 2 hrs by LC-MS/MS analysis; type: ADME, organism-based; procedure, shortened: as §2
[30] = Drug level in ICR mouse plasma at 10 mg/kg, po measured after 2 hrs by LC-MS/MS analysis; type: ADME, organism-based; procedure, shortened: as §2
[31] = Ratio of drug level in ICR mouse brain to plasma at 10 mg/kg, po measured after 2 hrs by LC-MS/MS analysis; type: ADME, organism-based; conditions: read-out: BPR; procedure, shortened: as §2

D(1A) dopamine receptor, sequence (P21728 whole entry): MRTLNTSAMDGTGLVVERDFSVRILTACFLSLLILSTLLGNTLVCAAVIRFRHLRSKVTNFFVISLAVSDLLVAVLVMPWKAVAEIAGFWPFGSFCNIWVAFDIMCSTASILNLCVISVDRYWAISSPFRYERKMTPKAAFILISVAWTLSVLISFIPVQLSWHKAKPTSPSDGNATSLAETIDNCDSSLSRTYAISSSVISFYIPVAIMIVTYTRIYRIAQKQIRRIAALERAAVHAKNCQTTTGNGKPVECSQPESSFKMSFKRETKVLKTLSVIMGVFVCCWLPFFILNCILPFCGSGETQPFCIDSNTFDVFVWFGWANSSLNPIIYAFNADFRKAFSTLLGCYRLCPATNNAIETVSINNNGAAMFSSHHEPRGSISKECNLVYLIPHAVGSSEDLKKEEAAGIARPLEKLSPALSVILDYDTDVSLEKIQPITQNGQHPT

CCCN(CCCCNC(=O)c1ccc(-c2ccccn2)cc1)C[C@H]1C[C@@H]1c1cc(F)ccc1OC.Cl
Ki [1]: 1070 nM | Ki [2]: 1230 nM | Ki [3]: 851 nM | Ki [4]: > 5000 nM | Ki [5]: 50.1 nM | IC50 [6]: 860 nM | Activity [7]: Active | Activity [8]: Not Active

CCCN(CCCCNC(=O)c1ccc2ccccc2c1)C[C@@H]1C[C@H]1c1cccc(Cl)c1Cl.Cl
Cmax [9]: 37.3 ng/mL | Ki [1]: 1290 nM | Ki [2]: 676 nM | Ki [3]: 813 nM | Ki [4]: > 5000 nM | Ki [5]: 427 nM | IC50 [6]: 16100 nM | Activity [7]: Active | Activity [8]: Not Active | half-life [10]: 1.51 h | AUC(0-t) [11]: 616 ng·h/mL | clearance [12]: 134 mL/min/kg | MRT [13]: 2.58 h | Vd [14]: 20.8 L/kg | concentration at 0.5 h [15]: 3420 ng/mL | concentration at 0.5 h [16]: 270 ng/mL | Kp at 0.5 h [17]: 12.7 | concentration at 2 h [18]: 913 ng/mL | concentration at 2 h [19]: 82.6 ng/mL | Kp at 2 h [20]: 11.1 | Tmax [21]: 0.25 h | half-life [22]: 2.08 h | AUC(0-t) [23]: 81.1 ng·h/mL | MRT [24]: 2.59 h | bioavailability [25]: 6.6% | concentration at 0.5 h [26]: 23.2 ng/mL | concentration at 0.5 h [27]: 28.4 ng/mL | Kp at 0.5 h [28]: 0.82 | concentration at 2 h [29]: 23.2 ng/mL | concentration at 2 h [30]: 16.4 ng/mL | Kp at 2 h [31]: 1.61
